Legend:
Format in all cases: in vitro ADME
Settings in all cases: 3.0 μM DB289, 50 pmol/ml P450, 15 min
CYP4A11 = CYP4A11 (Homo sapiens, UniProt Q02928); experiment: DB289 consumption by recombinant CYP4A11
CYP2J2 = biological target: T1, CYP2J2 (Homo sapiens, UniProt P51589); experiment: DB289 consumption by recombinant CYP2J2
T1 sequence (P51589 1-502): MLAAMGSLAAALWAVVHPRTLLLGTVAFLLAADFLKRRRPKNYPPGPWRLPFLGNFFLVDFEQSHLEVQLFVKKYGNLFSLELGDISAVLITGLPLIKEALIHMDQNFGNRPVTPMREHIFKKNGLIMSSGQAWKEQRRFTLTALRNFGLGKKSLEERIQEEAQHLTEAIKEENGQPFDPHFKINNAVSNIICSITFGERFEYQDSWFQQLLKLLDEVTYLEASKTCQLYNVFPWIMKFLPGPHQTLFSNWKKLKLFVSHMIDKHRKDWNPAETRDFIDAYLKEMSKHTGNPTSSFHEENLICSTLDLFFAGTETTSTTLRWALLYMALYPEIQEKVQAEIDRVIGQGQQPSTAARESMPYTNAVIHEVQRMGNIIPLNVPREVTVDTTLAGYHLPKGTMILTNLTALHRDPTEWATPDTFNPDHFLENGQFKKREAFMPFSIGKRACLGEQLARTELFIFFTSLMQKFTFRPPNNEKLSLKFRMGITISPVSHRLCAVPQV
How it was run: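 A second recombinant panel (Supersomes; the CYP2J2, CYP3A7 and CYP4F forms coexpressed with reductase and cytochrome b5). Each enzyme was incubated alone with 3.0 μM substrate and NADPH in pH 7.4 phosphate/MgCl2 at 37°C for 15 min. Acetonitrile quench with internal standard, centrifugation, LC/MS/MS. Percent consumed normalised to 0 min. Control Supersomes; means of duplicates.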

recombinant human CYP1A1 = recombinant human CYP1A1 (Homo sapiens, UniProt P04798); experiment: DB289 consumption by recombinant CYP1A1
How it was run: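 Baculovirus-insect-cell Supersomes coexpressing human P450 with NADPH-P450 reductase; the CYP2E1 enzyme also had cytochrome b5. 3.0 μM substrate, 50 pmol/ml P450 (100 pmol/ml for CYP2C8 and CYP2C9), in 100 mM phosphate pH 7.4 with 3.3 mM MgCl2 and 1 mM NADPH, 37°C, 15 min. Quenched in ice-cold acidified acetonitrile with deuterated internal standard, then LC/MS/MS. Percent consumed relative to 0 min; control Supersomes; duplicates.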

Chain of CYP4A11 (Q02928 5-519): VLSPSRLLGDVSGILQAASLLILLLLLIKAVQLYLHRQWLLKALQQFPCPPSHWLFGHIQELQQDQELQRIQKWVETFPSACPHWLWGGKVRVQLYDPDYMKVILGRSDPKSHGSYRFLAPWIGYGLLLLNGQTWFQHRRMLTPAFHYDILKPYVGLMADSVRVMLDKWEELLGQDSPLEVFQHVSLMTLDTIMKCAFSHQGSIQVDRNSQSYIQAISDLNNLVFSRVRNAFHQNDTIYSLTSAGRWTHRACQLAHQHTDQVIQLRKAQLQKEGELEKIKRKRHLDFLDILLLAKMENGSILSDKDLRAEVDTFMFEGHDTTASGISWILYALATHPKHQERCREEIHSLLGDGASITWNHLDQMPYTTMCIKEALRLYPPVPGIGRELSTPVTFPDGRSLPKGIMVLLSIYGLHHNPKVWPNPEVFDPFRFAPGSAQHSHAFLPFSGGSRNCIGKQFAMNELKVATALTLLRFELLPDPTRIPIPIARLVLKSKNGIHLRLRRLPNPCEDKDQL
Chain of recombinant human CYP1A1 (P04798 whole entry): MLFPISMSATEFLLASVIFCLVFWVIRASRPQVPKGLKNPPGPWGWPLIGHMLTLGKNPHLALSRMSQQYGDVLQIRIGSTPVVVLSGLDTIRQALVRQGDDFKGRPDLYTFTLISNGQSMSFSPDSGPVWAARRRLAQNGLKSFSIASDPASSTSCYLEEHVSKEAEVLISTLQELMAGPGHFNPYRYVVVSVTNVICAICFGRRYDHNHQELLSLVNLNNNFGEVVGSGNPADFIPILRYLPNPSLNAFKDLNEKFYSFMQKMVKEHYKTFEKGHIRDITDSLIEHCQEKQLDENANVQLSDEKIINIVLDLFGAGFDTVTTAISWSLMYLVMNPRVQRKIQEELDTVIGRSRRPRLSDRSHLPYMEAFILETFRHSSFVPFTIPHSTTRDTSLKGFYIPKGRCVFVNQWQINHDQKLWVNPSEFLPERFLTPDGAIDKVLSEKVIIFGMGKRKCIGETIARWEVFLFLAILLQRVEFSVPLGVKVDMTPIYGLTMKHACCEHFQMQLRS

## CON=C(N)c1ccc(-c2ccc(-c3ccc(C(N)=NOC)cc3)o2)cc1 [DB289, 2,5-bis(4-amidinophenyl)furan-bis-O-methylamidoxime]
CYP4A11
  percentage of substrate consumed: less than 5%
CYP2J2
  percentage of substrate consumed: 85%
Recombinant human CYP1A1
  percentage of substrate consumed: 82%

Reference: paper PMC2077835 (Drug metabolism and disposition: the biological fate of …, 2006)
